Data set [1] addresses T1, Multidrug efflux pump subunit AcrB (Escherichia coli (strain K12)) (UniProt P31224).
T1 sequence (whole entry): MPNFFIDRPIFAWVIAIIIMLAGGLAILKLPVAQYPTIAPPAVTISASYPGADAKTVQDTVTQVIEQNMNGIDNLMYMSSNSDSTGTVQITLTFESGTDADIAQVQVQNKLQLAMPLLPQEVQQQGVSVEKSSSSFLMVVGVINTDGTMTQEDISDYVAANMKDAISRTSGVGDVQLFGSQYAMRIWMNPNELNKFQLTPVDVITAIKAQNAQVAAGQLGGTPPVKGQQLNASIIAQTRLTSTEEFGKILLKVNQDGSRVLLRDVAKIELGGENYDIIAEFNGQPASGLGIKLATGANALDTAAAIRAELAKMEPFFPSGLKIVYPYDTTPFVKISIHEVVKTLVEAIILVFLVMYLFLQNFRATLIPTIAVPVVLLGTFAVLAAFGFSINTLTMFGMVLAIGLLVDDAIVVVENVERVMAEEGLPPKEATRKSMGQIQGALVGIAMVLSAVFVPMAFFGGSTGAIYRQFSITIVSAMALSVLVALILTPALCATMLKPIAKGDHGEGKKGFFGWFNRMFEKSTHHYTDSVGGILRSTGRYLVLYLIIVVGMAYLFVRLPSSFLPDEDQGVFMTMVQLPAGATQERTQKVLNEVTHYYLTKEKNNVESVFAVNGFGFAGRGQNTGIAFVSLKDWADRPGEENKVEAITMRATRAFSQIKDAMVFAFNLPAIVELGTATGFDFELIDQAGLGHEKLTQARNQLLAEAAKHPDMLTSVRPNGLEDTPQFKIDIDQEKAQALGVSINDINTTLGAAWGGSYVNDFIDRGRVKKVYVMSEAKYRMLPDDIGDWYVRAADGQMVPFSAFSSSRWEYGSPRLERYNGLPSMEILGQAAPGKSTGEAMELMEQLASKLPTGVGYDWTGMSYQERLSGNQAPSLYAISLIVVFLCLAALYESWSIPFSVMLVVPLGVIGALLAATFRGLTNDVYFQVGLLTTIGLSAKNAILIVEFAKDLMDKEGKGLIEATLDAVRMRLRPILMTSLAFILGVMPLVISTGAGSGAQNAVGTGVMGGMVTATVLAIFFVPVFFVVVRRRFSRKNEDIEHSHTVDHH
Description: Inhibition of AcrB in multidrug-resistant Escherichia coli BW25113 assessed as potentiation of tetraphenylphosphonium-induced antibacterial activity by measuring tetraphenylphosphonium MIC at 128 ug/ml by checkerboard titration method (reference value: 1024 ug/ml). The settings on record: dose 128.0 µg/ml.

Data set [2] deals with T1, Multidrug efflux pump subunit AcrB (Escherichia coli (strain K12)). The settings on record: Escherichia coli BW25113; dose 32.0 µg/ml.
Data set [3] has the same target. Briefly: Inhibition of AcrB in multidrug-resistant Escherichia coli BW25113 assessed as potentiation of tetraphenylphosphonium-induced antibacterial activity by measuring tetraphenylphosphonium MIC at 8 ug/ml by checkerboard titration method (reference value: 1024 ug/ml). The following applies: dose 8.0 µg/ml.
Data set [4] shares this target. Briefly: Inhibition of AcrB in multidrug-resistant Escherichia coli BW25113 assessed as potentiation of levofloxacin-induced antibacterial activity by measuring levofloxacin MIC at 16 ug/ml by checkerboard titration method (reference value: 0.06 ug/ml). The settings on record: dose 16.0 µg/ml.
Data set [5] shares this target. Description: Inhibition of AcrB in multidrug-resistant Escherichia coli BW25113 assessed as potentiation of tetraphenylphosphonium-induced antibacterial activity by measuring tetraphenylphosphonium MIC at 64 ug/ml by checkerboard titration method (reference value: 1024 ug/ml). The following applies: dose 64.0 µg/ml.
The target is the same in data set [6]. Description: Inhibition of AcrB in multidrug-resistant Escherichia coli BW25113 assessed as potentiation of erythromycin-induced antibacterial activity by measuring erythromycin MIC at 16 ug/ml by checkerboard titration method (reference value: 64 ug/ml). The settings on record: dose 16.0 µg/ml.
Data set [7] has the same target. The following applies: Escherichia coli BW25113; dose 8.0 µg/ml.
The subject of data set [8] is Cell membrane. Description: Induction of outer membrane permeabilization in wild type Escherichia coli BW25113 assessed as increase in nitrocefin hydrolysis at 128 ug/ml in presence of CCCP by spectroscopic analysis. The settings on record: dose 128 µg/ml. In a few lines: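 Intact E. coli were treated with 10 μM CCCP to block nitrocefin efflux, then given compound, nothing, or polymyxin B as permeabilizer control. Nitrocefin was added, and hydrolysis by periplasmic β-lactamase was followed as the rise in absorbance at 490 nm. Duplicate experiments were run on different days.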

Data set [9] addresses T1, Multidrug efflux pump subunit AcrB (Escherichia coli (strain K12)). Description: Inhibition of AcrB in multidrug-resistant Escherichia coli BW25113 assessed as potentiation of chloramphenicol-induced antibacterial activity by measuring chloramphenicol MIC at 16 ug/ml by checkerboard titration method (reference value: 8 ug/ml). The settings on record: dose 16.0 µg/ml.
For data set [10] the target is unchanged. Description: Inhibition of AcrB in multidrug-resistant Escherichia coli BW25113 assessed as potentiation of chloramphenicol-induced antibacterial activity by measuring chloramphenicol MIC at 32 ug/ml by checkerboard titration method (reference value: 8 ug/ml). The following applies: dose 32.0 µg/ml.
Data set [11] has the same target. Briefly: Inhibition of AcrB in Escherichia coli BW25113 assessed as reduction in glucose-induced nile red efflux at 100 uM preincubated for 15 mins followed by nile red addition and incubated for 3 hrs in shaker in presence of CCCP by fluorimetric analysis. The settings on record: time 3.25 hrs. In a few lines: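 Wild-type and AcrB-deleted cells were preloaded with Nile Red, with or without compound. Fluorescence was recorded, and efflux was triggered at 100 s with 0.2% glucose. Traces were compared with the deletion-strain level. Triplicate experiments used different cell batches.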

Data set [12] has the same target. The following applies: Escherichia coli BW25113; dose 128.0 µg/ml.
The target is the same in data set [13]. Description: Inhibition of AcrB in multidrug-resistant Escherichia coli BW25113 assessed as potentiation of chloramphenicol-induced antibacterial activity by measuring chloramphenicol MIC at 8 ug/ml by checkerboard titration method (reference value: 8 ug/ml). The settings on record: dose 8.0 µg/ml.
For data set [14] the target is unchanged. Description: Inhibition of AcrB in multidrug-resistant Escherichia coli BW25113 assessed as potentiation of chloramphenicol-induced antibacterial activity by measuring chloramphenicol MIC at 128 ug/ml by checkerboard titration method (reference value: 8 ug/ml). The following applies: dose 128.0 µg/ml.
For data set [15] the target is unchanged. Briefly: Inhibition of AcrB in multidrug-resistant Escherichia coli BW25113 assessed as potentiation of erythromycin-induced antibacterial activity by measuring erythromycin MIC at 8 ug/ml by checkerboard titration method (reference value: 64 ug/ml). The following applies: dose 8.0 µg/ml.
For data set [16] the target is unchanged. Briefly: Inhibition of AcrB in multidrug-resistant Escherichia coli BW25113 assessed as potentiation of tetraphenylphosphonium-induced antibacterial activity by measuring tetraphenylphosphonium MIC at 16 ug/ml by checkerboard titration method (reference value: 1024 ug/ml). The following applies: dose 16.0 µg/ml.

The structures appear in SMILES notation. Converted amounts (≈) assume the structure as drawn. The source made the active and inactive calls. The calls are words filed in the database; no cut-off is given here.

As to `Cc1ccc(COc2cccc3c4c(c(-c5nnco5)cc23)CCC(C)(C)O4)cc1`, the MIC turned out to be 64 µg/mL in [1]; 16 µg/mL (≈ 40 µM) in data set [2]; 512 µg/mL in data set [3]; 0.03 µg/mL in data set [4]; 512 µg/mL in data set [5]; 32 µg/mL in data set [6]. Further, the MIC was determined as 16 µg/mL (≈ 40 µM) in data set [7]; 8 µg/mL in data set [9]; 8 µg/mL in data set [10]; 16 µg/mL (≈ 40 µM) in [12]; 8 µg/mL in data set [13]; 2 µg/mL in data set [14]. The MIC in data set [15] came to 32 µg/mL; in data set [16], 512 µg/mL. Moreover, in data set [8], the Activity entry is “Not Active”. The inhibition result in data set [11] was “Active”.
Regarding `CC1(C)CCc2c(Cn3cnnn3)cc3c(OCc4ccc([N+](=O)[O-])cc4)cccc3c2O1`, the MIC was 512 µg/mL in data set [1]; 16 µg/mL (≈ 35.9 µM) in [2]; 1020 µg/mL in data set [3]; 0.06 µg/mL in [4]; 1020 µg/mL in data set [5]; 64 µg/mL in data set [6]. Also, the MIC in data set [7] turned out to be 16 µg/mL (≈ 35.9 µM); in data set [9], 8 µg/mL; in data set [10], 8 µg/mL; in [12], 16 µg/mL (≈ 35.9 µM); in data set [13], 8 µg/mL; in data set [14], 8 µg/mL. The MIC in [15] was 64 µg/mL; in data set [16] it was 1020 µg/mL. The Activity entry in data set [8] is recorded as “Not Active”. In addition, in [11], the inhibition result was “Active”.
Turning to `COc1cccc(COc2cccc3c4c(c(C(=O)O)cc23)CCC(C)(C)O4)c1`, the MIC in data set [1] stood at 256 µg/mL; in [2], 16 µg/mL (≈ 40.8 µM); in [3], 1020 µg/mL; in data set [4], 0.06 µg/mL; in data set [5] it was 512 µg/mL; in data set [6], 64 µg/mL. The MIC amounted to 16 µg/mL (≈ 40.8 µM) in [7]; 8 µg/mL in [9]; 8 µg/mL in data set [10]; 16 µg/mL (≈ 40.8 µM) in data set [12]; 8 µg/mL in data set [13]; 4 µg/mL in data set [14]. Moreover, the MIC in data set [15] came to 64 µg/mL; in data set [16], 1020 µg/mL. Further, the Activity result in data set [8] is listed as “Not Active”. In addition, the inhibition entry in [11] was “Active”.
For `CC1(C)CCc2c(Cn3cnnn3)cc3c(OCc4ccccc4)cccc3c2O1`, the MIC in data set [1] stood at 1020 µg/mL; in data set [2] it was 16 µg/mL (≈ 40 µM); in data set [3], 1020 µg/mL; in [4], 0.06 µg/mL; in data set [5], 1020 µg/mL; in data set [6], 64 µg/mL. Also, the MIC in data set [7] came to 16 µg/mL (≈ 40 µM); in data set [9], 8 µg/mL; in [10] it was 8 µg/mL; in data set [12], 16 µg/mL (≈ 40 µM); in [13], 8 µg/mL; in data set [14] it was 4 µg/mL. Further, the MIC came to 64 µg/mL in data set [15] and 1020 µg/mL in data set [16]. Also, in data set [11], the inhibition entry is “Active”.
As for `CC1CN(C(=O)c2cc3c(OCc4c(Cl)cccc4Cl)cccc3c3c2CCC(C)(C)O3)CC(C)O1` (stereo not drawn), the MIC in data set [1] turned out to be 1020 µg/mL; in [2], 16 µg/mL (≈ 30.3 µM); in data set [3] it was 1020 µg/mL; in data set [4], 0.03 µg/mL; in [5] it was 1020 µg/mL; in [6], 64 µg/mL. The MIC in data set [7] turned out to be 16 µg/mL (≈ 30.3 µM); in [9] it was 8 µg/mL; in [10], 8 µg/mL; in data set [12] it was 16 µg/mL (≈ 30.3 µM); in [13] it was 8 µg/mL; in data set [14] it was 8 µg/mL. For the same compound, the figures for the MIC in data set [15] and in data set [16] were 64 µg/mL and 1020 µg/mL, respectively. Further, the inhibition result in data set [11] was “Active”.
Consider `CC1(C)CCc2c(-c3nnco3)cc3c(OCc4ccc([N+](=O)[O-])cc4)cccc3c2O1`, for which the MIC in data set [1] was found to be 1020 µg/mL; in data set [2], 16 µg/mL (≈ 37.1 µM); in [3], 1020 µg/mL; in data set [4], 0.06 µg/mL; in data set [5], 1020 µg/mL; in [6] it was 64 µg/mL. In addition, the MIC in data set [7] stood at 16 µg/mL (≈ 37.1 µM); in data set [9], 8 µg/mL; in data set [10], 8 µg/mL; in data set [12], 16 µg/mL (≈ 37.1 µM); in [13] it was 8 µg/mL; in data set [14], 4 µg/mL. Besides, the MIC turned out to be 64 µg/mL in [15] and 1020 µg/mL in data set [16]. Also, the inhibition entry in data set [11] was “Active”.
